# Compounds with a hit are over-represented: about 2.3% of the library has one in this group of screens.
# m-calpain inh: blocks pig calpain II enzyme activity; purified calpain II, fluorogenic peptide substrate, 30 min; AID 1236; 220,000 compounds, 0.37% hits; inhibition, % at 16 µM;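 active means inhibition above about 50%, limit read from the data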
# NPY-Y1 antag: NPY-Y1 (human) receptor antagonism; 200,000 compounds, 1% hits; HEK293-CNG Y1 cells, membrane potential fluorescence; NPY at EC95, then isoproterenol; inhibition, % at 3.6 µM; P25929;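 active means inhibition above the campaign mean inhibition of all tested compounds plus 3 SD, cut at about 20% in these data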;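 further: 0% = DMSO wells given NPY plus isoproterenol and 100% = isoproterenol alone without NPY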
# Target sequence (P25929 whole entry, looked up): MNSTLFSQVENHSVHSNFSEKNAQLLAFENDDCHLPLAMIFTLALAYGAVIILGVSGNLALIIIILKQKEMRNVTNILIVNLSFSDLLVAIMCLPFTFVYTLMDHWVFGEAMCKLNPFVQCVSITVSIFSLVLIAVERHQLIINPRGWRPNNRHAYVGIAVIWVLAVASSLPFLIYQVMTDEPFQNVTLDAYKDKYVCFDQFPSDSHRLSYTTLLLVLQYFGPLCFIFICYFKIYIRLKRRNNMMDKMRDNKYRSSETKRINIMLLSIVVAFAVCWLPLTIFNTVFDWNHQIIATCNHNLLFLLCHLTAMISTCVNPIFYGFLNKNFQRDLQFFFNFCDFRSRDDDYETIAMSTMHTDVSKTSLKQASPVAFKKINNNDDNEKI
#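 System: HEK293 cells with Y1 receptor plus CNG channel / Probe or stimulus: NPY 25 nM then isoproterenol 1 µM plus Ro 20-1724 25 µM / Compound: one concentration, 3.6 µM, in 0.4% DMSO / Schedule: compound incubation 1 h at room temperature, readout 45 min post-stimulation / Measured by: membrane potential fluorescence / Read-out: % inhibition of NPY effect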
# NPY1 pot ag: potentiators or agonists of human neuropeptide Y receptor Y1 | AID 1304 | NPY-Y1 expressing cells, potentiator/agonist activation | P25929 | 220,000 compounds, 0.37% hits | activation, % at 3.6 µM; in the data active means activation above about 33%, passing the limit was not always enough;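 further: cells stimulated with NPY at EC10 then isoproterenol at EC100; 0% = low agonist plus stimulus and 100% = saturating agonist plus stimulus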
# TbHK1 inh: blocks Trypanosoma brucei hexokinase 1 activity; recombinant TbHK1, G6PDH-coupled NADH A340; inhibition, % at 10 µM; 220,000 compounds, 0.11% hits;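 active means inhibition of 50% or more in the single-dose primary screen; inactive means inhibition below 50%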
# NPY-Y2 PAM-ag: human NPY-Y2 potentiation or agonism, primary screen. P49146. cells expressing NPY-Y2, potentiator/agonist read-out. activation, % at 3.6 µM. 220,000 compounds, 0.45% hits. AID 1359; in the data active means activation above about 27%;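 further: cells stimulated with NPY near EC25 plus isoproterenol at EC100; 0% = vehicle plus submaximal agonist and 100% = vehicle plus saturating agonist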
# NPY-Y2 antag: antagonists of human neuropeptide Y receptor Y2; P49146; NPY-Y2 expressing cells, antagonist mode; inhibition, % at 2.7 µM; 140,000 compounds, 0.99% hits; AID 793;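 further: 0% = vehicle with agonist challenge and 100% = reference antagonist with challenge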
# NPY-Y1 ant conf: confirmation of human neuropeptide Y receptor Y1 antagonists | AID 1254 | 1,200 compounds, 21% hits | inhibition, % at 3.6 µM | HEK293-CNG NPY-Y1, membrane potential fluorescence, cAMP; NPY challenge against isoproterenol-raised cAMP | shares compounds with NPY-Y1 antag; in the data active means inhibition above about 20%;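 further: 0% = vehicle with agonist plus stimulus and 100% = stimulus alone without agonist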
# NPY-Y2 antag ct: antagonizes human NPY-Y2, counter-screen to NPY-Y1 antagonists. inhibition, % at 3.6 µM. shares compounds with NPY-Y1 antag. 1,200 compounds, 28% hits. HEK293 NPY-Y2 CNG membrane potential fluorescence, antagonism; cells given NPY, then isoproterenol;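 further: 0% = DMSO with agonist challenge and 100% = reference antagonist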
# Numbers without * were called inactive; x = no result shown. Unless noted, no stated cut-off is given here; in the data, active means inhibition above about 17%; inactive means the rest.
SMILES,m-calpain inh,NPY-Y1 antag,NPY1 pot ag,TbHK1 inh,NPY-Y2 PAM-ag,NPY-Y2 antag,NPY-Y1 ant conf,NPY-Y2 antag ct
C=CCOc1ccccc1CNCCc1ccc(S(N)(=O)=O)cc1,-3.5,2.6,-7.9,1.1,-1.7,x,x,x
COc1ccc(OC)c(NC(=O)c2ccc(-c3cccs3)cc2)c1,19.4,22.4*,-66.4,0.2,-34.0,x,9.3,10.4
N#Cc1c(NC(=S)NC(=O)c2ccccc2)sc2c1CCCC2,-8.8,-4.7,-9.8,-0.7,8.0,1.3,x,x
Cc1nc(SCC(=O)NNC(=O)c2cccs2)[nH]c(=O)c1C,-36.3,-6.0,-17.5,0.1,-12.5,x,x,x
Nc1ccccc1C(=O)NNc1ncc(C(F)(F)F)cc1Cl,-24.4,21.5*,-79.7,-7.8,-28.4,5.2,5.4,7.7
CCCCn1c(=O)[nH]c(=O)c2c1nc(-c1cc3c(cc1Br)OCO3)n2C,-3.2,-1.8,13.7,3.0,-7.0,x,x,x
CCOC(=O)c1ccc(Nc2cc(C)nc(-c3ccccc3O)n2)cc1,-412.4,-0.8,-15.6,0.9,12.2,-2.0,x,x
COc1ccc(-c2csc(N(CCc3ccccc3)C(=O)COc3ccccc3)n2)cc1,-28.6,32.0*,-1.5,-6.8,-13.9,1.2,11.4,15.6
COC(=O)c1ccccc1NC(=O)c1ccc(COc2ccc(C)c(C)c2)o1,17.3,28.7*,-4.7,0.6,4.8,10.4,9.7,11.9
O=c1[nH]c2ccccc2c(O)c1O,-175.1,-1.6,0.9,38.1,1.2,x,x,x
CCOc1ccccc1CN1CCN(C/C=C/c2ccc(OC)cc2)CC1CCO (configuration not stated),11.6,25.4*,-35.5,-2.2,-51.2,x,12.3,14.2
CCN(CC)S(=O)(=O)c1cc(NC(=O)COc2ccc(C#N)cc2OC)ccc1C,19.0,24.5*,-24.9,-7.5,-9.1,11.8,12.2,29.0*
COc1ccc(C(=O)/C(C#N)=N/Nc2cccc([N+](=O)[O-])c2)cc1,39.3,26.4*,-15.1,-8.5,-4.9,x,29.5*,16.6
Fc1ccccc1Cc1noc(CN2CCC(OCc3cccnc3)CC2)n1,22.3,2.8,8.2,-1.9,12.1,x,x,x
O=C(NCc1ccc2c(c1)OCO2)C1CCN(c2nccc(C(F)(F)F)n2)CC1,-19.8,x,-26.2,-9.3,-18.7,x,x,x
CCN1CCc2c(C#N)c(NCc3ccccc3)nc(N(CC)CC)c2C1,34.1,34.1*,-38.2,-18.5,-21.1,12.8,11.3,27.6*
c1ccc(OCCn2c(-c3ccco3)nc3ccccc32)cc1,-8.3,7.7,-30.4,2.9,-21.4,4.8,x,x
CC(=O)/C=C1\N(C)c2ccc(C)cc2C1(C)C,-181.6,5.5,-9.6,-26.8,-12.1,x,x,x
C=CCN(C(=O)CSc1nc2c(sc3ccccc32)c(=O)n1CCN(CC)CC)c1ccccc1,12.4,23.2*,-16.9,-13.2,-8.7,x,43.8*,64.9*
CCOc1cc(/C=N/NC(=O)c2cccnc2)cc(Br)c1OCC(N)=O,0.8,0.6,11.0,-9.3,15.4,x,x,x
CCCSc1nc2cc(OC)c(OC)cc2c(=N)n1CCCN1CCOCC1,-16.0,71.3*,-52.0,-5.9,-43.1,x,22.4*,31.7*
Cc1ccc(-c2cc3cccc[n+]3cc2-c2ccc(C)cc2)cc1,-298.3,21.7*,-61.7,-18.7,-16.0,14.2,32.2*,20.9*
CCOc1ccccc1NC(=O)NC(=O)N(C)S(=O)(=O)c1ccc(C)cc1,-15.1,2.8,5.9,-7.4,3.6,x,x,x
N#Cc1c(N2CCN(C(=O)c3ccccc3)CC2)nc(-c2ccccc2)c2c1CCCC2,-71.3,26.7*,-18.4,-3.5,-7.7,6.5,16.9,10.9
CC1CCCCN1c1nc2nonc2nc1N1CCCCC1C (configuration not stated),-1.4,7.1,17.9,-20.5,5.0,6.0,x,x
SMILES,m-calpain inh,NPY-Y1 antag,NPY1 pot ag,TbHK1 inh,NPY-Y2 PAM-ag,NPY-Y2 antag,NPY-Y1 ant conf,NPY-Y2 antag ct
COc1ccccc1OCc1nc(C#N)c(N2CCCC2)o1,6.5,4.8,-10.5,-1.6,4.8,x,x,x
COc1cc(/C=N/n2cnnc2)ccc1OCc1ccccc1,-12.8,4.8,-15.0,-17.2,-2.0,2.9,x,x
Cc1cc(C)cc(NC(=O)COC(=O)CN=C2NS(=O)(=O)c3ccccc32)c1,-19.4,0.2,2.9,-3.5,-2.4,x,x,x
O=c1oc2ccccc2cc1-c1nc(-c2cccs2)cs1,-66.0,29.9*,-27.8,-4.0,-1.9,13.2,11.4,8.2
COC(=O)[C@@]1(Cc2ccc(F)cc2)[C@H]2c3cc(C(=O)N(C)C)n(Cc4ccc(OC(F)(F)F)cc4)c3C[C@H]2CN1C(=O)c1ccccc1,-70.3,34.9*,-5.9,-13.0,14.4,15.8,9.3,4.2
CC(C)(C)c1ccc(-c2cn(-c3ccc(Br)cc3)c3[n+]2CCCS3)cc1,-3.6,54.8*,-45.8,-3.5,-3.9,x,68.4*,32.1*
Cc1cc2c(=O)n(Cc3ccco3)c(SCC(=O)N3CCCc4ccccc43)nc2s1,-40.3,22.2*,-8.4,0.5,-11.9,8.3,0.9,3.5
COc1ccc(-c2nnc3sc(C4CCCCC4)nn23)cc1OC,-28.8,32.5*,-80.4,-1.9,-40.1,15.8,24.2*,38.1*
O=C(Nc1nnc(C2=COCCO2)o1)c1ccc(Cc2ccccc2)cc1,-49.3,22.5*,-43.1,6.3,-46.7,x,10.6,5.0
COCCN1Cc2cccc(C(=O)Nc3ccc(S(=O)(=O)N4CCOCC4)cc3)c2C1=O,-2.5,-1.4,-0.4,-1.5,9.3,x,x,x
CC(C)N1C(=O)C(Cc2nc3ccccc3c(=O)n2-c2ccccc2)c2ccccc21 (configuration not stated),3.0,22.1*,-56.8,1.2,-30.4,2.0,14.5,18.0*
Fc1ccc(-c2nnc(Cc3ccc(Cl)cc3)o2)cc1,7.3,x,-24.2,2.0,-7.7,x,x,x
COC(=O)c1ccc(N2Cc3ccccc3/C2=N\C(=O)Nc2ccccc2)cc1,-11.0,-0.8,-13.0,0.0,6.8,16.5,x,x
CCc1cccc2c(C(=O)COC(=O)c3nn(C)c(=O)c4ccccc34)c[nH]c12,-14.3,2.5,-14.9,-18.0,-9.2,1.8,x,x
CC(C)CCNC(=O)c1ccc(Cl)c(NC(=O)c2ccccc2F)c1,8.9,7.7,-8.7,3.1,-22.2,x,x,x
CN(C)/C=C/C(=O)c1nnn(C2CCCCC2)c1NC1CCCCC1,11.6,22.0*,-31.9,-34.7,8.1,14.2,-2.9,8.6
